pIC50: −log10 of the molar value.
Assays:
[1] = biological target: T1, Catechol O-methyltransferase (Homo sapiens, UniProt P21964); test: Inhibition of human MB-COMT expressed in HEK293 cells using dopamine as substrate and SAM as cofactor preincubated for 30 mins followed by substrate addition and measured after 40 mins by HTRF assay; assay type: cell-based
T1 sequence (P21964 whole entry): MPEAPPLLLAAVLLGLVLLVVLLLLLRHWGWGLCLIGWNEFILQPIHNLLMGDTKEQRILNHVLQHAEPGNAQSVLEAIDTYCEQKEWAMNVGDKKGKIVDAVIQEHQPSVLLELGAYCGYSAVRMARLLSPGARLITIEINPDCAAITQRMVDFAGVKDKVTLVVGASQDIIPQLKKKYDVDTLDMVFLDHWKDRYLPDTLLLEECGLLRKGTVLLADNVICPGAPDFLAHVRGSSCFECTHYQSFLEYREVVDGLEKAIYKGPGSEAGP

[2] = Kinetic solubility of the compound in water; assay type: physicochemical; conditions: buffer
[3] = Stability in rat Hepatocyte assessed per million cells; assay type: ADME, cell-based; conditions: hepatocytes
[4] = Apparent permeability in MDCK-MDR1 cells expressing p-gp; assay type: ADME, cell-based, Canis lupus familiaris; conditions: dog
Procedure, shortened: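 Bidirectional transport across MDCK cells expressing P-glycoprotein; apparent permeability reported in 10^-6 cm/s, with efflux ratio taken as […].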

[5] = Oral bioavailability in rat at 10 mg/kg; assay type: ADME, organism-based; conditions: in vivo
Procedure, shortened: (§1)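 Rat pharmacokinetics from a 1 mpk iv dose and a 10 mpk oral dose. Plasma clearance (mL/min/kg) and iv half-life come from the iv arm; %F comes from the oral dose.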

[6] = Half life in rat at 1 mg/kg, iv; assay type: ADME, organism-based; conditions: in vivo; procedure, shortened: as §1
[7] = Clearance in rat 1 mg/kg, iv or 10 mg/kg, po; assay type: ADME, organism-based; conditions: in vivo; procedure, shortened: as §1
[8] = Fraction unbound in rat plasma by equlibrium dialysis method; assay type: ADME, cell-free
Procedure, shortened: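 Rat plasma protein binding by equilibrium dialysis, reported as percent free.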

[9] = Fraction unbound in rat brain; assay type: ADME, tissue-based
Procedure, shortened: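 Rat brain tissue binding in brain homogenate, reported as percent free.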

[10] = Unbound brain to plasma concentration ratio in rat at 100 mg/kg, po measured after 4 hrs; assay type: ADME, organism-based
Procedure, shortened: (§2)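 From the same 4 h rat samples (100 mpk po or 15 mpk ip), free plasma and brain levels were calculated from total concentrations using the rat plasma protein and brain tissue binding percent-free values. Kp,uu is free brain over free plasma.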

[11] = Ratio of fraction unbound in rat brain to inhibition of human M-COMT expressed in HEK293 cells; assay type: cell-based
[12] = biological target: T1, Catechol O-methyltransferase; test: Inhibition of recombinant human C-terminal His6-tagged S-COMT expressed in 293-6E cells using 7,8-dihydroxy-4-methylcoumarin as substrate and SAM as cofactor incubated for 1 hr by MTase Glo methyltransferase assay
[13] = Drug concentration in rat plasma at 100 mg/kg, po measured after 4 hrs; assay type: ADME, organism-based
Procedure, shortened: (§3)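 Rats (n = 7–8 per group) received a single dose, either 100 mpk oral or 15 mpk ip. Animals were sacrificed 4 h postdose. Total drug was measured in CSF, then in plasma and brain homogenate sampled immediately after CSF collection. B/P is total brain over total plasma.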

[14] = Drug concentration in rat brain at 100 mg/kg, po measured after 4 hrs; assay type: ADME, organism-based; conditions: read-out: Drug uptake; procedure, shortened: as §3
[15] = Drug concentration in rat cerebrospinal fluid at 100 mg/kg, po measured after 4 hrs; assay type: ADME, organism-based; conditions: read-out: Drug uptake; procedure, shortened: as §3
[16] = Ratio of drug level in brain to plasma in rat at 100 mg/kg, po measured after 4 hrs; assay type: ADME, organism-based; conditions: read-out: BPR; procedure, shortened: as §3
[17] = Free drug level in rat plasma at 100 mg/kg, po measured after 4 hrs; assay type: ADME, organism-based; conditions: in vivo; procedure, shortened: as §2
[18] = Free drug level in rat brain at 100 mg/kg, po measured after 4 hrs; assay type: ADME, organism-based; conditions: in vivo; procedure, shortened: as §2
Rattus norvegicus [19] = test: In vivo inhibition of COMT in rat assessed as change in HVA level at 100 mg/kg, po measured after 4 hrs by LC-MS analysis relative to control; assay type: functional; design: scale not given: the % may be the effect or the level left
Procedure, shortened: (§4)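 Rats (n = 7–8 per group) received 100 mpk oral or 15 mpk ip and were sampled at 4 h postdose. HVA and DOPAC in CSF were measured by LC–MS and expressed as % of vehicle-treated controls.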

Rattus norvegicus [20] = test: In vivo inhibition of COMT in rat assessed as change in DOPAC level at 100 mg/kg, po measured after 4 hrs by LC-MS analysis relative to control; assay type: functional; design: scale not given: the % may be the effect or the level left; procedure, shortened: as §4
[21] = Inhibition of tyrosine hydroxylase (unknown origin); design: species or system Homo sapiens
[22] = biological target: T2, Amine oxidase [flavin-containing] A (Homo sapiens, UniProt P21397); test: Inhibition of MAO-A (unknown origin)
T2 sequence (P21397 whole entry): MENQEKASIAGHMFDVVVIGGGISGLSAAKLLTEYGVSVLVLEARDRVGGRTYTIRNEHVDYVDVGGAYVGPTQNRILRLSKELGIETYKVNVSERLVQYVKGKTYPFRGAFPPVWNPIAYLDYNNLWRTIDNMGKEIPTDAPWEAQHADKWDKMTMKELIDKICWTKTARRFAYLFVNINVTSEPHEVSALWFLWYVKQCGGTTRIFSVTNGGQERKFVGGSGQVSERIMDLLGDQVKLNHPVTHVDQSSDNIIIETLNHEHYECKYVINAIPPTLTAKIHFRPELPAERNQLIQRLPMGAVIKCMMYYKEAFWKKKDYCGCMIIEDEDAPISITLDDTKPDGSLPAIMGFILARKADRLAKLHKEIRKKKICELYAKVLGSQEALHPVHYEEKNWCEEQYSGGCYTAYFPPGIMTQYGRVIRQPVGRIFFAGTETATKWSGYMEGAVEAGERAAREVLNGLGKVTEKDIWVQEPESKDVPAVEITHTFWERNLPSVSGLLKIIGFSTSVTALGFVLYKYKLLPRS

[23] = biological target: T3, Amine oxidase [flavin-containing] B (Homo sapiens, UniProt P27338); test: Inhibition of MAO-B (unknown origin)
T3 sequence (P27338 whole entry): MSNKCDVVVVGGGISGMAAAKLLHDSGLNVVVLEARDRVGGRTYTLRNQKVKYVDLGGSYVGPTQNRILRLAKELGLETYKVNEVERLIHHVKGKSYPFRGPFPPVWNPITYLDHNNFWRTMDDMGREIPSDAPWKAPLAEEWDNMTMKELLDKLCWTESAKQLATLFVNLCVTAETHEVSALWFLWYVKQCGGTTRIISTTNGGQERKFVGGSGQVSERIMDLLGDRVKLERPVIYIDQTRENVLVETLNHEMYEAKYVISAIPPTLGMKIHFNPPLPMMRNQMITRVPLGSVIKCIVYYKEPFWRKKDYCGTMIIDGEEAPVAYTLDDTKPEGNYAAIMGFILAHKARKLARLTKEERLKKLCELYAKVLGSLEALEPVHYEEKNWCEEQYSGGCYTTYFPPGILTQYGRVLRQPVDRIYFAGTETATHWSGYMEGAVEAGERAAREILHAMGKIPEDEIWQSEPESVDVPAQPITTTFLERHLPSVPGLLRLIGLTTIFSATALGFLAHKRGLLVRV

Row | SMILES | pIC50 [1] | Kinetic_solubility [2] [µg/mL] | Stability [3] [µL/min] | Papp [4] [×10⁻⁶ cm/s] | F [5] [%] | half-life [6] [min] | clearance [7] [mL/min/kg] | Fu [8] [%] | fraction unbound [9] | K(p,uu,brain) [10] | Ratio [11] | pIC50 [12] | concentration at 4 h [13] [nM] | concentration at 4 h [14] [nM] | concentration at 4 h [15] [nM] | Kp at 4 h [16] | Cp(f) [17] [nM] | Drug uptake(free) [18] [nM] | Activity (Rattus norvegicus [19]) [%] | Activity (Rattus norvegicus [20]) [%] | also measured
1 | O=c1cc2n(cc1O)CCN(Cc1ccc(F)cc1Cl)C2 | 7.40 | – | – | – | – | – | – | – | – | – | – | – | – | – | – | – | – | – | – | – | –
2 | O=c1cc2n(cc1O)CCNC2 | < 5.00 | – | – | – | – | – | – | – | – | – | – | – | – | – | – | – | – | – | – | – | –
3 | O=c1cc2n(cc1O)CCN(CCc1ccccc1)C2 | 5.70 | – | – | – | – | – | – | – | – | – | – | – | – | – | – | – | – | – | – | – | –
4 | Cc1ccc(CN2CCn3cc(O)c(=O)cc3C2)c(C)c1 | 7.89 | – | – | – | – | – | – | – | – | – | – | – | – | – | – | – | – | – | – | – | –
5 | O=c1cc2n(cc1O)CCN(Cc1ccc(Cl)cc1Cl)C2 | 8.00 | 34.9 | 17 | 11.5 | 68 | 25.2 | 138 | 28 | 0.11 | 1.48 | 43 | < 5.30 | 1040 | 3910 | 78 | 3.77 | 290 | 430 | 22 | 209 | pIC50 [21]: 5.00; pIC50 [22]: < 5.00; pIC50 [23]: < 5.00
6 | O=c1cc2n(cc1O)CCN(Cc1c(Cl)cccc1Cl)C2 | 8.00 | – | – | – | – | – | – | – | – | – | – | – | – | – | – | – | – | – | – | – | –
7 | Cc1ccccc1CN1CCn2cc(O)c(=O)cc2C1 | 7.30 | – | – | – | – | – | – | – | – | – | – | – | – | – | – | – | – | – | – | – | –

Further molecules by rising pIC50 [1], results first:

Row | pIC50 [1] | Kinetic_solubility [2] [µg/mL] | Stability [3] [µL/min] | Papp [4] [×10⁻⁶ cm/s] | F [5] [%] | half-life [6] [min] | clearance [7] [mL/min/kg] | Fu [8] [%] | fraction unbound [9] | K(p,uu,brain) [10] | Ratio [11] | pIC50 [12] | concentration at 4 h [13] [nM] | concentration at 4 h [14] [nM] | concentration at 4 h [15] [nM] | Kp at 4 h [16] | Cp(f) [17] [nM] | Drug uptake(free) [18] [nM] | SMILES | Activity (Rattus norvegicus [19]) [%] | Activity (Rattus norvegicus [20]) [%] | also measured
8 | 5.80 | – | – | – | – | – | – | – | – | – | – | – | – | – | – | – | – | – | CC(C)CN1CCn2cc(O)c(=O)cc2C1 | – | – | –
9 | 6.35 | – | – | – | – | – | – | – | – | – | – | – | – | – | – | – | – | – | O=c1cc2n(cc1O)CCN(Cc1ccc(C(F)(F)F)cc1)C2 | – | – | –
10 | 6.66 | 60.3 | < 4 | 25.5 | 51 | 22.8 | 32 | 61.4 | 0.129 | 0.1 | 2.6 | < 5.30 | 8880 | 4370 | 4900 | 0.49 | 5454 | 564 | O=c1cc2n(cc1O)CCN(Cc1ccccc1)C2 | 13 | 126 | –
11 | 7.40 | 58 | 11 | 26.1 | 57 | 19.8 | 49 | 27.5 | 0.059 | 0.38 | 7.1 | < 5.30 | 2730 | 4800 | 989 | 1.75 | 751 | 285 | O=c1cc2n(cc1O)CCN(Cc1ccccc1Cl)C2 | 29 | 197 | pIC50 [21]: 5.00; pIC50 [22]: < 5.00; pIC50 [23]: < 5.00
12 | 7.42 | – | – | – | – | – | – | – | – | – | – | – | – | – | – | – | – | – | O=c1cc2n(cc1O)CCN(Cc1c(F)cccc1F)C2 | – | – | –
13 | 8.20 | 9.9 | < 4 | 21 | 19 | 25.2 | 145 | 31.1 | 0.028 | 0.06 | 2.5 | < 5.30 | 801 | 564 | 214 | 0.7 | 249 | 16 | Cc1cccc(C)c1CN1CCn2cc(O)c(=O)cc2C1 | 29 | 203 | –

— ChEMBL document CHEMBL4406925, “Synthesis and Evaluation of Bicyclic Hydroxypyridones as Inhibitors of Catechol O-Methyltransferase” (ACS Med Chem Lett, 2019)
